# Test results reported in PMC6407616 (Molecular cell, 2018).
# Positions count from the first letter of the chain named. Names and notes keep the numbering of the source.
# B1: ZMET2: full-length recombinant maintenance DNA methyltransferase from Zea mays (protein)
# chain: MAPSSPSPAAPTRVSGRKRAAKAEEIHQNKEEEEEVAAASSAKRSRKAASSGKKPKSPPKQAKPGRKKKGDAEMKEPVEDDVCAEEPDEEELAMGEEEAEEQAMQEEVVAVAAGSPGKKRVGRRNAAAAAGDHEPEFIGSPVAADEARSNWPKRYGRSTAAKKPDEEEELKARCHYRSAKVDNVVYCLGDDVYVKAGENEADYIGRITEFFEGTDQCHYFTCRWFFRAEDTVINSLVSISVDGHKHDPRRVFLSEEKNDNVLDCIISKVKIVHVDPNMDPKAKAQLIESCDLYYDMSYSVAYSTFANISSENGQSGSDTASGISSDDVDLETSSSMPTRTATLLDLYSGCGGMSTGLCLGAALSGLKLETRWAVDFNSFACQSLKYNHPQTEVRNEKADEFLALLKEWAVLCKKYVQDVDSNLASSEDQADEDSPLDKDEFVVEKLVGICYGGSDRENGIYFKVQWEGYGPEEDTWEPIDNLSDCPQKIREFVQEGHKRKILPLPGDVDVICGGPPCQGISGFNRYRNRDEPLKDEKNKQMVTFMDIVAYLKPKYVLMENVVDILKFADGYLGKYALSCLVAMKYQARLGMMVAGCYGLPQFRMRVFLWGALSSMVLPKYPLPTYDVVVRGGAPNAFSQCMVAYDETQKPSLKKALLLGDAISDLPKVQNHQPNDVMEYGGSPKTEFQRYIRLSRKDMLDWSFGEGAGPDEGKLLDHQPLRLNNDDYERVQQIPVKKGANFRDLKGVRVGANNIVEWDPEIERVKLSSGKPLVPDYAMSFIKGKSLKPFGRLWWDETVPTVVTRAEPHNQVIIHPTQARVLTIRENARLQGFPDYYRLFGPIKEKYIQVGNAVAVPVARALGYCLGQAYLGESEGSDPLYQLPPSFTSVGGRTAGQARASPVGTPAGEVVEQ
# modifications: left off: 6xHis, N-terminal, cleaved | SUMO, N-terminal, state not stated
# B2: CDx: ZMET2 mutated in the aromatic cage of the CD (F441A) (protein)
# chain: B1 chain with F441A
# modifications: left off: 6xHis, N-terminal, cleaved | SUMO, N-terminal, state not stated
# B3: BAHx: ZMET2 mutated in the aromatic cage of the BAH domain (W224L) (protein)
# chain: B1 chain with W224L
# modifications: left off: 6xHis, N-terminal, cleaved | SUMO, N-terminal, state not stated
# B4: 38 bp unmethylated duplex (dsDNA)
# DNA 1: AACGCAGCATGCGCTGCTAGCGCAGCTAGCGCTGCATG
# DNA 2: CATGCAGCGCTAGCTGCGCTAGCAGCGCATGCTGCGTT
# B5: 38 bp hemimethylated duplex (dsDNA)
# DNA 1: B4 DNA 1
# DNA 2: B4 DNA 2
# modifications: 5mC at positions 5, 14, 23 and 32 of strand 1; complement unmethylated
# What was measured:
# ZMET2 [1] = biological target: T1, ZMET2 (Zea mays, UniProt Q9AXT8); test: DNA methyltransferase assay on unmethylated or hemimethylated 38 bp duplexed DNA; format: biochemical; details: 300 nM 38 bp duplex; single-turnover, saturating ZMET2; no peptide; n=2
# T1 sequence (Q9AXT8 1-912): B1 chain
# [2] = biological target: H3Kc9me3 601 dinucleosome with 20 bp DNA linker (Xenopus laevis); test: negative stain electron microscopy
# [3] = Size-exclusion chromatography coupled to multi angle light scattering; format: physicochemical; details: 20 mM Tris-HCl pH 8.0, 150 mM NaCl, 1 mM DTT; Figure S1E
# Method in brief: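 Recombinant ZMET2 was expressed with 0.2 mM IPTG at 20°C for 16–18 h, then purified by imidazole elution, TEV cleavage, Q anion exchange and Superdex 200 gel filtration. Samples were filtered and injected onto an S 050 size-exclusion column equilibrated overnight in MALS buffer. Molar mass was read by inline multi-angle light scattering with refractive index detection.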
# [4] = FP binding of ZMET2 mutants to H3K9me2 tail peptides; details: in words; fluorescence polarization; n=2
# H3Kc9me3 mononucleosomes = test: FP binding of ZMET2 mutants to H3Kc9me3 mononucleosomes; parameters: species or system Xenopus laevis
# naked 157 bp DNA = format: biochemical; details: in words, H3K9me0/2 peptides in trans, Figure S4E
# ZMET2 [5] = biological target: ZMET2 (Zea mays, UniProt Q9AXT8 1-912); test: fluorescence polarization
molecule,measurement,setting,value
"unmethylated: AACGCAGCATGCGCTGCTAGC GCAGCTAGCGCTGCATG (DNA AACGCAGCATGCGCTGCTAGCGCAGCTAGCGCTGCATG; DNA, backbone not given here)","rate constant, 38 bp duplexed DNA without peptide",ZMET2 [1],5.3E-5 (±1.1E-5) min^−1
full-length recombinant ZMET2 (wild type) (from UniProt Q9AXT8 1-912) (enzyme),stoichiometry N (ZMET2 per dinucleosome),[2],1
B1,oligomeric state by molar mass measurement,[3],monomer
B2,binding to H3K9me2 peptides relative to wild type ZMET2,[4],significantly decreased compared to wild type ZMET2
same,fold decrease in affinity for H3Kc9me3 nucleosomes vs wild type ZMET2,"H3Kc9me3 mononucleosomes; fluorescence polarization, n=2",4 fold
same,"rate constant relative to wild type ZMET2, naked DNA",naked 157 bp DNA,comparable to wild type ZMET2
B3,binding to H3K9me2 peptides relative to wild type ZMET2,[4],"did not show a defect, showing instead modestly tighter binding"
same,affinity for H3Kc9me3 nucleosomes relative to wild type ZMET2,"H3Kc9me3 mononucleosomes; in words, n=4",modestly tighter affinity for H3Kc9me3 nucleosomes
B4,binding signal,ZMET2 [5],32 fold tighter than without H3K9me2
B5,binding signal,ZMET2 [5],36 fold tighter than without H3K9me2
